Test results reported in ChEMBL document CHEMBL2146477, “Antimicrobial Activity of Adenine-Based Inhibitors of NAD(+)-Dependent DNA Ligase” (ACS Med Chem Lett, 2012).
Converted amounts (≈) assume the structure as drawn.

Assays:
[1] = Inhibition of NAD-dependent LigA in Streptococcus pneumoniae SPN100 after 20 mins by FRET assay
Procedure, shortened: (§1)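 LigA enzyme assay with NAD+ at a low multiple of its Km (around 1–10 μM). Percent inhibition was measured at 2-fold serial dilutions of compound, and IC50 was interpolated. The reported value is the geometric mean of at least 2 determinations.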

Haemophilus influenzae [2] = experiment: Antibacterial activity against Haemophilus influenzae HIN102 overexpressing LigA by NCCLS broth microdilution method; format: functional
Procedure, shortened: (§2)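 MIC measured on the LigA-overexpressing strain, in duplicate on different days. The reported MIC is the geometric mean of the two. The maximum test concentration was 64 μg/mL.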

[3] = Inhibition of NAD-dependent LigA in AcrABTolC deficient Haemophilus influenzae HIN101 after 20 mins by FRET assay; procedure, shortened: as §1
Haemophilus influenzae [4] = experiment: Ratio of MIC for AcrABTolC deficient Haemophilus influenzae HIN101 to MIC for Haemophilus influenzae HIN102 overexpressing LigA; format: functional
Procedure, shortened: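 MICs for parental HIN101 and isogenic LigA-overexpressing HIN102 were each run in duplicate on different days, up to 64 μg/mL, using geometric-mean values. A difference of at least 4-fold on both occasions was taken to mean the LigA mode of action in the parental strain.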

Streptococcus pneumoniae [5] = experiment: Antibacterial activity against Streptococcus pneumoniae SPN100 by NCCLS broth microdilution method; format: functional
Haemophilus influenzae [6] = experiment: Antibacterial activity against AcrABTolC deficient Haemophilus influenzae HIN101 by NCCLS broth microdilution method; format: functional
Streptococcus pneumoniae [7] = experiment: Antibacterial activity against Streptococcus pneumoniae SPN102 overexpressing LigA by NCCLS broth microdilution method; format: functional; procedure, shortened: as §2
Streptococcus pneumoniae [8] = experiment: Ratio of MIC for Streptococcus pneumoniae SPN102 to MIC for Streptococcus pneumoniae SPN100

Structure (SMILES) | IC50 [1] [nM] | MIC (Haemophilus influenzae [2]) [µg/mL] | IC50 [3] [nM] | Ratio (Haemophilus influenzae [4]) | MIC (Streptococcus pneumoniae [5]) [µg/mL] | MIC (Haemophilus influenzae [6]) [µg/mL] | MIC (Streptococcus pneumoniae [7]) [µg/mL] | Ratio (Streptococcus pneumoniae [8])
Nc1nc(OC2CCC3CCCCC3C2)nc2c1ncn2C1CCCO1 (stereo not given) | 60 | 8 (≈ 22.4 µM) | 860 | 16 | 2 (≈ 5.6 µM) | 8 (≈ 22.4 µM) | – | –
C[C@H]1O[C@@H](n2cnc3c(N)nc(OC4CCC5CCCCC5C4)nc32)[C@H](O)[C@@H]1O (stereo not given in full) | 40 | 32 (≈ 79.3 µM) | 260 | 16 | 0.5 (≈ 1.24 µM) | 8 (≈ 19.8 µM) | – | –
C[C@H]1O[C@@H](n2cnc3c(N)nc(OCC45CC6CC(CC(C6)C4)C5)nc32)[C@H](O)[C@@H]1O | 200 | – | 1700 | – | 2 (≈ 4.81 µM) | 32 (≈ 77 µM) | – | –
Nc1nc(OC2CCC3CCCCC3C2)nc2c1ncn2[C@@H]1O[C@H](CO)[C@@H](O)[C@H]1O (stereo not given in full) | 80 | – | 400 | – | 1 (≈ 2.38 µM) | 16 (≈ 38.1 µM) | – | –
C[C@H]1O[C@@H](n2cnc3c(N)nc(OC4CCCC4)nc32)[C@H](O)[C@@H]1Oc1ccccc1 | 50 | – | 1300 | – | 2 (≈ 4.86 µM) | 64 (≈ 156 µM) | – | –
Nc1nc(OC2CCCC2)nc2c1ncn2[C@@H]1O[C@H](CO)[C@@H](F)[C@H]1O | 100 | > 64 | 300 | 16 | 4 (≈ 11.3 µM) | 8 (≈ 22.6 µM) | > 64 | 64
C[C@H]1O[C@@H](n2cnc3c(N)nc(OC4CCCC4)nc32)[C@H](O)[C@@H]1CC1CCCCC1 | 300 | – | – | – | 16 (≈ 38.5 µM) | – | 16 (≈ 38.5 µM) | 64
Nc1nc(OC2CCC3CCCC3C2)nc2c1ncn2C1CCCO1 (stereo not given) | 200 | – | – | – | 4 (≈ 11.6 µM) | – | 32 (≈ 93.2 µM) | 64
